Assay results published in ChEMBL document CHEMBL5325402, “Exploration of novel hexahydropyrrolo[1,2-e]imidazol-1-one derivatives as antiviral agents against ZIKV and USUV” (Eur J Med Chem, 2023).
Converted amounts (≈) assume the structure as drawn. The source made the active and inactive calls. The rule behind the calls is not given here.

Assays:
Zika virus [1] = test: Antiviral activity against ZIKV MR766 infected in African green monkey Vero cells assessed as viral growth inhibition at 0.13 to 100 uM treated immediately after viral infection for 2 hrs by time of addition assay; assay type: functional, organism-based; conditions: dose 0.13-100 µM, in the assay text read “during viral infection” for “immediately after viral infection”
Summary of the method: (§1)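 Time-of-addition assay in Vero. Serial dilutions (100 to 0.13 μM) were added to cells 24 h or 2 h before infection, during the 2 h infection, or post-infection for 24 h (USUV) or 30 h (ZIKV). Cells were fixed in cold acetone-methanol (50:50) and infected cells detected by indirect immunostaining. EC50/EC90 came from variable-slope sigmoidal fits; mean of three independent experiments.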

Usutu virus [2] = test: Antiviral activity against USUV 3345 isolate Arb276 infected in African green monkey Vero cells assessed as reduction in viral replication pretreated with virus for 1 hr followed by infection of cells with compound treated-virus for 20 hrs by focus reduction assay; assay type: functional, organism-based; conditions: Usutu virus, 3345, Vero; for EC90: time 21 hrs
Usutu virus [3] = test: Antiviral activity against USUV 3345 isolate Arb276 infected in African green monkey Vero cells assessed as viral growth inhibition at 0.13 to 100 uM treated immediately after viral infection for 24 hrs by time of addition assay; assay type: functional, organism-based; conditions: dose 0.13-100 µM; summary of the method: as §1
[4] = Aqueous solubility in deionized water containing 1.38% DMSO; assay type: physicochemical
Zika virus [5] = test: Antiviral activity against ZIKV MR766 infected in African green monkey Vero cells assessed as viral growth inhibition at 11 to 100 uM pretreated with virus for 1 hr followed by infection of cells with compound treated-virus for 30 hrs by focus reduction assay relative to control; assay type: functional; conditions: dose 11-100 µM, time 31 hrs
Summary of the method: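 Virus (MOI 0.02) preincubated with compound 1 h at 37 °C, then mixture put on Vero cells (1.2 × 10^4/well, seeded the day before) in DMEM with 2% FBS for 30 h (ZIKV) or 20 h (USUV) at 37 °C. Fixed in cold acetone-methanol, foci immunostained with anti-flavivirus E 4G2 antibody and counted. % infection is relative to DMSO-treated wells. Screen used 100, 33 and 11 μM.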

Usutu virus [6] = test: Antiviral activity against USUV 3345 isolate Arb276 infected in human A549 cells assessed as reduction in viral replication pretreated with virus for 1 hr followed by infection of cells with compound treated-virus for 20 hrs by focus reduction assay; assay type: functional, organism-based; conditions: Usutu virus, 3345, A549; for EC90: time 21 hrs
Summary of the method: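 Dose-response: serial dilutions (100 to 0.13 μM) preincubated 1 h at 37 °C with virus (MOI 0.02), then added to cells for 20 h (USUV) or 30 h (ZIKV) in 2% FBS DMEM. Cells per well: Vero 1.2 × 10^4, A549 1.3 × 10^4, Huh7 1.6 × 10^4. Foci immunostained and counted. EC50/EC90 fitted by variable-slope sigmoidal curve, mean of three independent experiments.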

[7] = Solubility in DMSO at 25 degreeC; assay type: physicochemical
Usutu virus [8] = test: Antiviral activity against USUV 3345 isolate Arb276 infected in African green monkey Vero cells assessed as viral growth inhibition at 0.13 to 100 uM treated immediately after viral infection for 2 hrs by time of addition assay; assay type: functional, organism-based; conditions: dose 0.13-100 µM, in the assay text read “during viral infection” for “immediately after viral infection”; summary of the method: as §1
[9] = Cytotoxicity against African green monkey Vero cells infected with ZIKV MR766 pretreated with virus for 1 hr followed by infection of cells with compound treated-virus for 30 hrs by MTS assay; assay type: toxicity, cell-based; conditions: chlorocebus sabaeus
Summary of the method: (§2)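 MTS viability assay. Cells were treated under the same conditions as the antiviral assays. Absorbance was expressed as % of medium-only cells, and CC50 was derived from the curve. Seeding densities were 1.2 × 10^4/well for Vero, 1.3 × 10^4/well for A549 and 1.6 × 10^4/well for Huh7. DMEM with 2% FBS.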

Zika virus [10] = test: Antiviral activity against ZIKV MR766 infected in African green monkey Vero cells assessed as viral growth inhibition at 0.13 to 100 uM treated immediately after viral infection for 30 hrs by time of addition assay; assay type: functional, organism-based; conditions: dose 0.13-100 µM; summary of the method: as §1
[11] = Solubility in i-propanol at 25 degreeC; assay type: physicochemical
[12] = Cytotoxicity against human Huh-7 cells infected with USUV 3345 isolate Arb276 pretreated with virus for 1 hr followed by infection of cells with compound treated-virus for 20 hrs by MTS assay; assay type: toxicity, cell-based; summary of the method: as §2
[13] = Cytotoxicity against human A549 cells infected with USUV 3345 isolate Arb276 pretreated with virus for 1 hr followed by infection of cells with compound treated-virus for 20 hrs by MTS assay; assay type: toxicity, cell-based; summary of the method: as §2

In the case of `O=C1[C@@H]2CCCN2[C@@H](c2ccc([C@H]3C[C@@H](O)[C@@H](CO)O3)cc2)N1c1ccc([N+](=O)[O-])cc1`, the Activity (Zika virus [1]) is reported as “inactive”, the EC50 (Usutu virus [2]) is reported as 2.53 µM and the EC90 (Usutu virus [2]) is reported as 3.89 µM. For the same compound, the Activity (Usutu virus [3]) was “Active”, the solubility [4] was over 947 µg/mL and the “inhibition (INH)” value (Zika virus [5]) was 100%. The EC50 (Usutu virus [6]) was 6.42 µM, the EC90 (Usutu virus [6]) was 12 µM and the solubility [7] was 96000 µg/mL (≈ 218 mM). The Activity (Usutu virus [8]) was “inactive”, the CC50 at 31 h [9] was over 500 µM and the Activity (Zika virus [10]) was “Active”. It also gave a solubility [11] of 7320 µg/mL (≈ 16.7 mM), a CC50 at 21 h [12] of over 500 µM and a CC50 at 21 h [13] of over 500 µM.
With `O=C1C[C@H](c2ccc([C@H]3N(c4ccc([N+](=O)[O-])cc4)C(=O)[C@@H]4CCCN43)cc2)O[C@@H]1CO` the Activity (Zika virus [1]) was “inactive”, the EC50 (Usutu virus [2]) was 2.76 µM and the EC90 (Usutu virus [2]) was 4.34 µM. For the same compound, the Activity (Usutu virus [3]) was “Active”, the solubility [4] was over 897 µg/mL and the “inhibition (INH)” value (Zika virus [5]) was 100%. For the same compound, the EC50 (Usutu virus [6]) was 6.82 µM, the EC90 (Usutu virus [6]) was 15.2 µM and the solubility [7] was 130000 µg/mL (≈ 297 mM). For the same compound, the Activity (Usutu virus [8]) was “inactive”, the CC50 at 31 h [9] was over 500 µM and the Activity (Zika virus [10]) was “Active”. The solubility [11] was 8570 µg/mL (≈ 19.6 mM), the CC50 at 21 h [12] was over 500 µM and the CC50 at 21 h [13] was over 500 µM.
